{"data": "Results collected from several papers", "target": "RAC-beta serine/threonine-protein kinase (AKT2, Homo sapiens, UniProt P31751)"}
{"SMILES": "Cn1c(=O)n(-c2ccc(C(C)(C)C#N)cc2)c2c3cc(-c4cnc5ccccc5c4)ccc3ncc21", "assay": "enzyme activity, inhibitor", "conditions": "10 µM", "endpoint": "remaining activity", "result": "106%"}
{"SMILES": "C[C@H](c1cccc(C#N)c1)n1cc(Cl)cc(C(N)=O)c1=N", "assay": "cell-free assay, competition with immobilised ligand", "conditions": "1 µM", "endpoint": "remaining binding", "result": "100%"}
{"SMILES": "Cc1ccc(-n2nc(C(C)(C)C)cc2NC(=O)Nc2ccc(OCCN3CCOCC3)c3ccccc23)cc1", "assay": "enzyme activity, inhibitor", "conditions": "10 µM", "endpoint": "inhibition", "result": "-15%"}
{"SMILES": "CCCS(=O)(=O)Nc1ccc(F)c(C(=O)c2c[nH]c3ncc(-c4ccc(Cl)cc4)cc23)c1F", "assay": "enzyme activity, inhibitor", "conditions": "1 µM", "endpoint": "inhibition", "result": "< 10%"}
{"SMILES": "CNC(=O)c1cc(Oc2ccc(NC(=O)Nc3ccc(Cl)c(C(F)(F)F)c3)cc2)ccn1", "assay": "cell-free assay", "conditions": "0.5 µM", "endpoint": "remaining signal", "result": "103%"}
{"SMILES": "O=C(O)c1cc(-c2ccc(C3CCNCC3)cc2)c2ccc(-c3ccc(C(F)(F)F)cc3)cc2c1", "assay": "cell-free assay, competition with immobilised ligand", "conditions": "1 µM", "endpoint": "remaining binding", "result": "95%"}
{"SMILES": "COc1cc2ncnc(Nc3ccc(Oc4ccccc4)cc3C)c2cc1OC", "assay": "enzyme activity, inhibitor", "conditions": "1 µM", "endpoint": "inhibition", "result": "7%"}
{"SMILES": "CNC(=O)c1ccc(Nc2ncc(C(F)(F)F)c(NCc3nccnc3N(C)S(C)(=O)=O)n2)cc1", "assay": "cell-free assay, competition with immobilised ligand", "conditions": "0.1 µM", "endpoint": "remaining binding", "result": "77%"}
{"SMILES": "Cc1cnc(NC2CCOCC2)nc1-n1cnc(C(=O)NC(CN)c2cc(F)cc(Cl)c2)c1 (stereo not drawn)", "assay": "enzyme activity, inhibitor, radiometric", "conditions": "1 µM", "endpoint": "remaining activity", "result": "92%"}
{"SMILES": "O=C1NC(=O)c2cc(Nc3ccc(F)cc3)c(Nc3ccc(F)cc3)cc21", "assay": "cell-free assay", "conditions": "0.5 µM", "endpoint": "remaining signal", "result": "95.1%"}
{"SMILES": "COc1cc(F)ccc1-c1ncnc(Nc2cccc(C[S@](C)(=N)=O)c2)n1", "assay": "enzyme activity, inhibitor", "conditions": "10 µM", "endpoint": "activity vs control", "result": "112%"}
{"SMILES": "c1ccc(N2CCN(Cc3nc4ccccc4[nH]3)CC2)nc1", "assay": "binding, competition with immobilised ligand", "conditions": "1 µM", "endpoint": "remaining binding", "result": "100%"}
{"SMILES": "Cc1sc(C(=O)NC2COC2)cc1-n1cc(NC(=O)Nc2c(F)cccc2Cl)cn1", "assay": "enzyme activity, inhibitor", "conditions": "10 µM", "endpoint": "remaining activity", "result": "88.9%"}
{"SMILES": "CC(C)(C)C(=O)c1sc(NC2CCCCC2)nc1N", "assay": "enzyme activity, inhibitor", "conditions": "10 µM", "endpoint": "remaining activity", "result": "83%"}
{"SMILES": "Cc1ccc(C(=O)Nc2ccc(CN3CCN(C)CC3)c(C(F)(F)F)c2)cc1C#Cc1cnc2cccnn12", "assay": "enzyme activity, inhibitor", "conditions": "23.5 nM", "endpoint": "remaining activity", "result": "95%"}
{"SMILES": "O=C(NCc1ncc(C(F)(F)F)cc1Cl)c1ccc2c(c1)C1(CCS(=O)(=O)CC1)[C@H](C1CC1)N2S(=O)(=O)c1ccc(F)cc1", "assay": "cell-free assay, competition with immobilised ligand", "conditions": "1 µM", "endpoint": "remaining binding", "result": "100%"}
{"SMILES": "Oc1cccc(-c2nc(N3CCOCC3)c3oc4ncccc4c3n2)c1", "assay": "enzyme activity, inhibitor", "conditions": "10 µM", "endpoint": "remaining activity", "result": "114%"}
{"SMILES": "CC(C)(C)c1nc(-c2cccc(NS(=O)(=O)c3c(F)cccc3F)c2F)c(-c2ccnc(N)n2)s1", "assay": "enzyme activity, inhibitor, radiometric", "conditions": "1 µM", "endpoint": "remaining activity", "result": "91%"}
{"SMILES": "CNC(=O)Nc1ccc2c(c1)CC[C@@]21OC(=O)N(CC(=O)N(Cc2ccc(F)cc2)[C@@H](C)C(F)(F)F)C1=O", "assay": "cell-free assay, competition with immobilised ligand", "conditions": "1 µM", "endpoint": "remaining binding", "result": "80%"}
{"SMILES": "CCN(CC)c1ccc(C2=NNC(=O)CC2C)cc1[N+](=O)[O-] (stereo not drawn)", "assay": "enzyme activity, inhibitor", "conditions": "10 µM", "endpoint": "remaining activity", "result": "101%"}
{"SMILES": "C[C@@]1(Cc2ccc(C#N)cc2)C(=O)N(c2cc(Cl)cc(Cl)c2)c2ncc(C(=O)NC3(c4nc(C5CCC5)no4)CC3)n21", "assay": "cell-free assay, competition with immobilised ligand", "conditions": "1 µM", "endpoint": "remaining binding", "result": "100%"}
{"SMILES": "COc1cc(Nc2cnc(C#N)c(O[C@H](C)CN(C)C)n2)ncc1-c1cnn(C)c1", "assay": "enzyme activity, inhibitor, radiometric", "conditions": "10 µM", "endpoint": "remaining activity", "result": "67%"}
{"SMILES": "N#CCCc1ccc2c(c1)-c1[nH]c3ccc([N+](=O)[O-])cc3c1CC(=O)N2", "assay": "cell-free assay", "conditions": "0.5 µM", "endpoint": "remaining signal", "result": "100%"}
{"SMILES": "Nc1nc(NC2CCCCC2)sc1C(=O)c1ccccc1", "assay": "enzyme activity, inhibitor", "conditions": "10 µM", "endpoint": "remaining activity", "result": "73%"}
{"SMILES": "CC/C(=N\\NC(=O)NCc1cccc(O)c1)c1ccc(O)c(C)c1O", "assay": "enzyme activity, inhibitor", "conditions": "0.1 µM", "endpoint": "inhibition", "result": "0.2%"}
{"SMILES": "Cc1ccc(C(=O)NCc2ccsc2)cc1C#Cc1cn(C(C)C)c2ncnc(N)c12", "assay": "enzyme activity, inhibitor", "conditions": "1 µM", "endpoint": "activity vs control", "result": "99%"}
{"SMILES": "Cc1c(C(=O)O)cc(-c2ccc(C3CCNCC3)cc2)c2ccc(-c3ccc(C(F)(F)F)cc3)cc12", "assay": "binding, competition with immobilised ligand", "conditions": "1 µM", "endpoint": "remaining binding", "result": "100%"}
{"SMILES": "CN1CC(Oc2cnc(C#N)cc2-c2ccn3nc(NC(=O)C4CC4)cc3c2)C1", "assay": "enzyme activity, inhibitor", "conditions": "1 µM", "endpoint": "inhibition", "result": "-3%"}
{"SMILES": "Oc1cccc(-c2nc(N3CCOCC3)c3oc4ncccc4c3n2)c1", "assay": "cell-free assay", "conditions": "0.5 µM", "endpoint": "remaining signal", "result": "99.1%"}
{"SMILES": "Cc1ccc(NC(=O)c2ccc(C)c(C(F)(F)F)c2)cc1C#Cc1nn(C2CCC(O)CC2)c2ncnc(N)c12 (stereo not drawn)", "assay": "cell-free assay", "conditions": "10 µM", "endpoint": "remaining signal", "result": "127%"}
